Compound activity as filed in PubChem BioAssay.
TRPC4 act = activators of mouse TRPC4 channel; Q9QUQ5; HEK293 TRPC4beta/mu-opioid, Fluo4 calcium fluorescence; hits give high values; B-score at 10 µM; 0.49% of 310,000 active;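 active = B-score above 5 SD of library B-scores, and initial fluorescence ratio not above library mean plus 5 SD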;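 note: positive B-score marks a calcium rise read as TRPC4 activation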
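System – HEK293 cells stably co-expressing mouse TRPC4beta and mu-opioid receptor · Signal – Fluo4 calcium-sensitive dye fluorescence, kinetic, 1 Hz baseline · Benchmarks – buffer (low) and maximal DAMGO (high) · Read-out – B score of integrated fluorescence ratio per well · Incubation – dye loading 45 min room temperature, 110 s kinetic read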
TRPC4 PAM = allosterically enhances the mouse TRPC4 cation channel; B-score at 10 µM; HEK293 TRPC4beta/mu-opioid, DAMGO EC20, Fluo-4 Ca2+ flux; hits give high values; AID 2227; 0.42% of 310,000 active;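 active = B-score of calcium response area above 5 SD of library B-scores, with initial fluorescence ratio within 5 SD of library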;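 note: B-score of integrated fluorescence ratio over time as area under calcium response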
TRPC6 inhibitor = blocks the mouse TRPC6 cation channel. B-score at 10 µM. 1.1% of 310,000 active. AID 2553. HEK293-TRPC6, membrane potential dye, ACh-evoked depolarization; hits give low values;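 active = B-score under library mean minus 3 SD, initial fluorescence not abnormally high, positive integrated signal ratio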;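 note: B-score derived from integrated fluorescence ratio over the kinetic read; more negative B-score means stronger inhibition of depolarization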
TRPC6 act = activates the mouse TRPC6 cation channel. Q61143. HEK293-TRPC6 membrane potential dye fluorescence; hits give high values. B-score at 10 µM. 0.13% of 310,000 active. AID 2550;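 active = B-score of the integrated fluorescence ratio above library mean plus 3 SD, and starting fluorescence ratio within library mean plus 5 SD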;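 note: higher score means more depolarization so channel activation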
TRPC4 block = inhibitors of mouse TRPC4 channel; B-score at 10 µM; HEK293 TRPC4beta/mu-opioid, DAMGO-evoked Fluo4 calcium flux; hits give low values; 0.39% of 300,000 active; Q9QUQ5;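 active = B-score over 3 SD under the library average, no early fluorescence shift, positive overall ratio signal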
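Assay system – HEK293 line stably carrying TRPC4beta and mu-opioid receptor · Doses – single dose · Detection – Fluo4 calcium-dye fluorescence, kinetic read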
TRPC4 sel inh 2 = second selectivity test of TRPC6 inhibitors: effect on mouse TRPC4; shares compounds with TRPC6 inhibitor; HEK293 TRPC4/MOR, membrane potential dye fluorescence; channel activated by saturating DAMGO dose; inhibition, % at 10 µM; 42% of 920 active;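 active = compounds whose fluorescence signal differed from control wells by over 3 SD, either direction, in both duplicate plates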
TRPC4 spec = tests whether TRPC6 inhibitors also affect mouse TRPC4; shares compounds with TRPC6 inhibitor; HEK293 TRPC4/mu-opioid, membrane potential fluorescence; activity change, negative = inhibition, % at 10 µM; 61% of 920 active;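 active = rise or fall in signal beyond 3 SD of buffer-only wells in both replicate plates, either sign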;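 note: integrated kinetic ratio of fluorescence range over baseline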
HEK293 MPD ctr 2-1 = second check of TRPC6 inhibitor effects in parental HEK293 cells; shares compounds with TRPC6 inhibitor; parental HEK293 membrane potential dye fluorescence; maximal acetylcholine challenge after compound addition; signal change vs control, % at 10 µM; AID 2779; 31% of 920 active;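 active = membrane potential signal moving either way by over 3 SD of the maximum-effect control, in both duplicate plates, meaning non-specific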
HEK293 MPD ctr-1 = parental HEK293 nonspecific activity of TRPC6 inhibitors; shares compounds with TRPC6 inhibitor; parental HEK293 membrane potential dye fluorescence; membrane potential signal change, % at 10 µM; 60% of 920 active;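 active = membrane potential signal shifting up or down by more than 3 SD of buffer-only wells, on both duplicate plates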
HEK293 MPD ctr-2 = checks TRPC6 modulator effects in parental HEK293 cells | shares compounds with TRPC6 inhibitor | membrane potential dye fluorescence | membrane potential signal change, % at 10 µM | 51% of 2,400 active | AID 488924;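 active = membrane potential signal moves up or down beyond 5 SD from buffer-only wells, on both duplicate plates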
HEK293 MPD ctr 2-2 = parental HEK293 nonspecific activity of TRPC6 modulators, second screen | shares compounds with TRPC6 inhibitor | membrane potential dye fluorescence; after compound, maximal acetylcholine stimulation | inhibition, % at 10 µM | 14% of 2,400 active;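 active = membrane potential signal drops by more than 5 SD from the mean control signal, in both duplicate plates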;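 note: plate controls were acetylcholine ECmax control wells for no effect and buffer only wells for full effect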
TRPC4 ctr mod = mouse TRPC4 off-target activity of TRPC6 modulators. 69% of 2,400 active. percent change from control (negative = decrease, positive = increase), % at 10 µM. shares compounds with TRPC6 inhibitor. HEK293 TRPC4/mu-opioid, membrane potential fluorescence;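 active = membrane potential signal moved up or down beyond 5 SD of buffer control wells, in both duplicate plates, actives on both sides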;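 note: plate controls were assay buffer wells for no effect and DAMGO maximal-effect wells for full effect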
TRPC4 ctr inh 2 = second selectivity test of TRPC6 modulators against mouse TRPC4; AID 488928; inhibition, % at 10 µM; HEK293 TRPC4/mu-opioid, membrane potential dye fluorescence; stimulated with maximal-effect DAMGO; shares compounds with TRPC6 inhibitor; 55% of 2,400 active;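 active = drop in membrane potential signal beyond 5 SD of the control wells in both duplicate plates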;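 note: TRPC4 counter screen for TRPC6 hits run under conditions tuned for TRPC6 not TRPC4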
TRPC6 block conf = mouse TRPC6 inhibitor confirmation | shares compounds with TRPC6 inhibitor | HEK293-TRPC6, membrane potential dye, ACh-evoked depolarization | inhibition, % at 10 µM | 43% of 3,300 active | AID 488960;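 active = fluorescence ratio falls more than 5 SD below the full-stimulation control mean, in both duplicate runs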;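 note: integrated fluorescence ratio of peak minus minimum over baseline after agonist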
TRPC6 act confirm = mouse TRPC6 activator confirmation | 11% of 2,800 active | shares compounds with TRPC6 inhibitor | activation, % at 10 µM | HEK293-TRPC6 membrane potential dye fluorescence, FDSS;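 active = ratio signal rise beyond 5 SD above unstimulated control wells' mean, seen in both duplicate runs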;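 note: plate controls were buffer EC0 wells for no effect and acetylcholine ECmax response for full effect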
Numbers without * were called inactive; i = inactive; x = no result shown. Only some compounds are listed: those with a hit (about 2.3% of all), similar ones and a draw of the others.

SMILES | TRPC4 act | TRPC4 PAM | TRPC6 inhibitor | TRPC6 act | TRPC4 block | TRPC4 sel inh 2 | TRPC4 spec | HEK293 MPD ctr 2-1 | HEK293 MPD ctr-1 | HEK293 MPD ctr-2 | HEK293 MPD ctr 2-2 | TRPC4 ctr mod | TRPC4 ctr inh 2 | TRPC6 block conf | TRPC6 act confirm
Cc1cccn2c(=O)c(/C=C(\C#N)C(=O)NC3CCS(=O)(=O)C3)c(N3CC(C)OC(C)C3)nc12 (centres undefined) | i | i | -5.02* | i | i | x | x | x | x | i | i | -13.5%* | i | i | i
CCN1CCC(NC(=O)Nc2ccc(F)cc2)CC1 | i | i | i | i | i | x | x | x | x | x | x | x | x | x | x
O=C(C1COc2ccccc2O1)N1CCN(c2nc3c(F)cc(F)cc3s2)CC1 (centres undefined) | i | i | -8.54* | i | i | i | i | i | i | x | x | x | x | i | i
CCN(CC)c1ccc(N=C2C(=O)Nc3ccccc32)cc1 | i | i | -7.53* | i | i | x | x | x | x | -261.0%* | i | -40.5%* | 89.0%* | 76.0%* | i
Cc1ccc2c(CN3CCN(S(=O)(=O)c4ccc5c(c4)OCCO5)CC3)cc(=O)oc2c1C | i | i | -5.61* | i | i | x | x | x | x | i | i | i | i | i | i
C=CCNC(=O)/C(C#N)=C/c1c(N2CCN(c3ccc(OC)cc3)CC2)nc2c(C)cccn2c1=O | i | i | i | i | i | x | x | x | x | x | x | x | x | x | x
COc1ccc(CCC(C)NC2C3CC4CC(C3)CC2C4)cc1 (centres undefined) | i | i | -8.5* | i | i | 65.5%* | 36.7%* | -12.5%* | 20.9%* | x | x | x | x | 93.7%* | x
CCOc1ccc(CCNC(=O)CN2C(=O)CCSc3ccccc32)cc1 | i | i | i | i | i | x | x | x | x | x | x | x | x | x | x
COc1cc(NC(=O)COC(=O)c2ccccc2SCC(=O)N2CCCC2)cc(OC)c1 | i | i | i | i | i | x | x | x | x | x | x | x | x | x | x
COc1ccc(-c2cn(-c3ccc(Br)cc3)c3[n+]2CCS3)cc1 | i | i | -5.93* | i | i | x | x | x | x | i | i | i | i | i | i
COc1ccc(/C=N/NC(=O)c2nn(-c3ccccc3)c(=O)c3c(N)scc23)cc1 | i | i | i | i | i | x | x | x | x | x | x | x | x | x | x
CN1CCN(c2nc(N3CCN(CCO)CC3)nc3ccccc23)CC1 | i | i | -7.09* | i | i | x | x | x | x | -453.0%* | 83.5%* | -71.5%* | 72.0%* | 79.5%* | i
O=C(O)c1ccccc1C(=O)NC1CCCc2ccccc21 (centres undefined) | i | i | i | i | i | x | x | x | x | x | x | x | x | x | x
COc1ccc(-c2cn3cc(C)ccc3n2)cc1OC | i | i | -7.57* | i | i | i | -9.8%* | -27.5%* | i | x | x | x | x | i | i
